Test results taken from PubChem BioAssay AID1424 (The Scripps Research Institute Molecular Screening Center, 2008).
The whole screen tested about 220,000 compounds, of which about 390 (0.18%) were called active.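 The calls were made as follows: active = activation above its plate's cutoff, the mean activation of test wells on that plate plus 3 SD (cut at about 19% in these data); inactive = the rest.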 The full list was thinned out, with actives kept by preference.

What follows are molecules tested on transient receptor potential cation channel N1 (TRPN1/NompC), Danio rerio (assay: zebrafish TRPN1 channel agonists, primary screen, cell-based, HEK293, calcium fluorescence (AID 1424;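 also: 0% = DMSO alone and 100% = 87 µM carbachol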)). Conditions: HEK293 zebrafish TRPN1-YFP, Fluo-8 calcium fluorescence; at 3 µM; hits give high values; 100% = response to 87 µM carbachol.
Summary of the method: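 Control set: carbachol 87 µM as high control, DMSO as low control; system: HEK293 stable line with zebrafish TRPN1-YFP; read-out: % activation versus carbachol response; detection: intracellular calcium fluorescence with Fluo-8; doses: single test compound dose, 3 µM nominal, 0.3% DMSO; schedule: dye 1 h 37 °C plus 30 min RT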
For COc1cc(/C=N\Nc2nc(-c3cccs3)c(NC(C)=O)s2)ccc1O, the activation was 0.7% (inactive).
In the case of Fc1ccc(NC(=S)N2CCc3[nH]c4ccccc4c3C2)cc1, the activation is reported as 3.02% (inactive).
In the case of NS(=O)(=O)c1ccc(NC(=O)COC(=O)c2c3c(nc4ccccc24)/C(=C\c2ccc4c(c2)OCO4)CCC3)cc1, the activation is reported as 47.9% (active).
In the case of Cc1cc(C)c2[nH]c(=O)c(CN(Cc3ccccc3)C(=S)NCCCN(C)C)cc2c1, the activation is reported as -0.96% (inactive).
In the case of Cc1cc(C)c(S(=O)(=O)N2CCOCC2)cc1C, the activation is reported as -0.54% (inactive).
O=c1c(Cl)c(NCc2ccc(F)cc2Cl)cnn1C12CC3CC(CC(C3)C1)C2 was tested, and the activation was 0.56% (inactive).
With O=C(O)CCn1c(SCc2cc(=O)n3ccccc3n2)nc2ccsc2c1=O the activation was 0.55% (inactive).
Cc1ccc(NC(=O)Nc2nnc(-c3ccncc3)s2)cc1 was tested, and the activation was 20.7% (active).
For Cc1ccc(NC(=O)CN(C)CC(=O)Nc2cccc(F)c2)cc1[N+](=O)[O-], the activation was 8.52% (inactive).
With CCC(C)NC(=O)c1ccc(N2CCC3(CC2)OCCO3)c([N+](=O)[O-])c1 (stereo not drawn) the activation was 0.89% (inactive).
In the case of CC(CNS(=O)(=O)c1ccc(Br)cc1)CN(C)C (stereo not drawn), the activation is reported as 0.45% (inactive).
For CC1=NN(Cc2ccccc2)C(=O)/C1=C/c1ccc(N(C)C)cc1, the activation was -3.57% (inactive).
In the case of COc1c(C)cc(C(=O)C2CCCN(S(=O)(=O)c3c(C)noc3C)C2)cc1C (stereo not drawn), the activation is reported as -0.64% (inactive).
Cn1cnc(C(F)(F)F)c1-c1ccc([N+](=O)[O-])cc1 was tested, and the activation was -1.25% (inactive).
For CONc1nc2nonc2nc1NOC, the activation was 2.6% (inactive).
In the case of CCN1CCC2(CC1)N=C(c1ccc(F)cc1)C(=S)N2C(=O)c1ccc(C)cc1, the activation is reported as -0.33% (inactive).
For CCC(C(=O)OCC(=O)Nc1ccc(C(=O)Nc2ccc(OC)cc2)cc1)c1ccccc1 (stereo not drawn), the activation was 2.79% (inactive).
In the case of Cc1cccc(C)c1Nc1c(-c2ccccc2O)nc2ncccn12, the activation is reported as 1.43% (inactive).
For CCOc1ccc2c(=O)c(-c3ccc4c(c3)OCCCO4)c(C)oc2c1, the activation was -1.72% (inactive).
For CC(NC(=O)COC(=O)c1cc(=O)[nH]c2ccccc12)c1ccccc1 (stereo not drawn), the activation was 2.26% (inactive).
For N#C/C(=C/c1ccc(N2CCCCC2)o1)C(=O)NCCc1c[nH]c2ccccc12, the activation was 29.5% (active).
In the case of CC(=O)Oc1ccccc1C(=O)Nc1ncc([N+](=O)[O-])s1, the activation is reported as 22.2% (active).
With CCOC12CC(C)(C)CC(C)(CC3=C1C(=O)CC(C)(C)C3)C2 (stereo not drawn) the activation was 1.01% (inactive).
O=C(CCNC(=O)Cn1ccc2ccccc2c1=O)NCCC1=CCCCC1 was tested, and the activation was -0.5% (inactive).
For CC(C)(C)C(=O)CSc1nc2ccccc2o1, the activation was -0.66% (inactive).
With O=C(COC(=O)c1ccc(F)cc1F)Nc1ncccn1 the activation was -0.68% (inactive).
With CN(C)C=NC(=O)c1cccn1-c1ncc(C(F)(F)F)cc1Cl the activation was -0.1% (inactive).
In the case of O=C(COc1ccccc1)N1CCN=C1SCc1cccc(F)c1, the activation is reported as -0.02% (inactive).
For Cc1nn(-c2ccccc2)c(NC(=O)c2cccs2)c(-c2ccc(Cl)cc2)c1=O, the activation was -0.42% (inactive).
In the case of Cc1cc(Nc2ccc(Cl)cc2)nc(N2CCOCC2)n1, the activation is reported as -0.78% (inactive).
With Cc1cccn2c(=O)c(/C=C3\SC(=S)N(CC(C)C)C3=O)c(NCCCOC(C)C)nc12 the activation was 1.73% (inactive).
With Oc1ccc2ccc3cccc[n+]3c2c1 the activation was 33.7% (active).
For CC(C)(C)c1cnnn1-c1ccc([N+](=O)[O-])cc1, the activation was 1.54% (inactive).
O=C(NCCCN1CCN(c2ccc(F)cc2)CC1)Nc1ccc([N+](=O)[O-])cc1 was tested, and the activation was 10.4% (inactive).
With CCO/N=C(/C)c1c(O)cc(-c2ccccc2)n(-c2ccccc2)c1=O the activation was 0.61% (inactive).
With COc1ccc(N2C(=O)c3ccccc3NC2c2ccc(OC)c(CN3CCOCC3)c2)cc1 (stereo not drawn) the activation was 0.64% (inactive).
With COc1cc(NC(=S)NCCSc2ccc(C)cc2)cc(OC)c1 the activation was -3.08% (inactive).
For C=C(C)CNC(=S)N/N=C/c1ccccc1OCC(=O)O, the activation was 1.26% (inactive).
In the case of CN(CC(=O)Nc1cccc(F)c1)CC(=O)Nc1cccc([N+](=O)[O-])c1, the activation is reported as 44.2% (active).
O=[N+]([O-])/C=C1\CCCCCN1 was tested, and the activation was 3.32% (inactive).
With CC1=NN(c2cccc(Cl)c2)C(=O)C12CC(C)=C(C)CS2 (stereo not drawn) the activation was -0.78% (inactive).
CCOc1cc2[nH]c(=O)n(Cc3ccc(C(=O)NCCCN4CCCC4=O)cc3)c(=O)c2cc1OCC was tested, and the activation was -0.57% (inactive).
In the case of CN(C)c1ccnc2sc(C(=O)c3ccccc3)c(N)c12, the activation is reported as -2.41% (inactive).
With CC(=O)c1ccc(N2CCN(S(=O)(=O)c3c(C)[nH]c(=O)[nH]c3=O)CC2)cc1 the activation was 0.25% (inactive).
For O=C(NC(Nc1nc2ccc([N+](=O)[O-])cc2s1)(C(F)(F)F)C(F)(F)F)c1ccccc1, the activation was 27.4% (active).
In the case of COC(=O)c1ccc(C(NC(=O)OCc2ccccc2)/C(C)=C/[C@@H](C)C(=O)NCc2ccc(OC)c(OC)c2)cc1 (stereo partly drawn), the activation is reported as -0.55% (inactive).
With COC(=O)/C(C#N)=C/c1occc1C the activation was 1.02% (inactive).
With O=C(CCc1ccccc1)Nc1ncc([N+](=O)[O-])s1 the activation was 9.35% (inactive).
With COc1ccc(C(=O)N/N=c2\oc3ccccc3cc2C(N)=O)cc1 the activation was 1.99% (inactive).
With CCc1c(O)cc2n(c1=O)-c1ccccc1C2(C)C the activation was 1.3% (inactive).
For c1ccc2c(c1)OCCOCCOCCO2, the activation was -2.17% (inactive).
CCOP(=O)(OCC)C(Nc1ccc([N+](=O)[O-])cc1)c1ccc(Cl)cc1 (stereo not drawn) was tested, and the activation was -1.18% (inactive).
Cc1ccc(N2CCN(S(=O)(=O)c3ccc(F)cc3)CC2)c(C)c1 was tested, and the activation was -1.18% (inactive).
CCOC(=O)/C(C#N)=C/c1ccc(N2CCCCC2)cc1 was tested, and the activation was 2.02% (inactive).
C=CCNC(=S)N1CCc2[nH]c3ccccc3c2C1 was tested, and the activation was 0.61% (inactive).
For Cc1nn(-c2cc(Cl)ccc2N)c(=O)c2ccccc12, the activation was -1.21% (inactive).
For COc1cc(/C=C(\C#N)c2nc3c(s2)CC(C)CC3)ccc1O (stereo not drawn), the activation was 9.23% (inactive).
With CC(C)C(=O)Nc1cccc(NC(=S)NC(=O)C(c2ccccc2)c2ccccc2)c1 the activation was 2.14% (inactive).
For COC(=O)c1cc(NC(=O)CN2CCN(C(C)=O)CC2)cc(C(=O)OC)c1, the activation was 2.13% (inactive).
In the case of COc1ccc(C(=O)NC(=S)NNC(=O)CCc2ccccc2)cc1, the activation is reported as 12% (inactive).
For O=C(/C=C/c1cccs1)NCc1cccnc1, the activation was 0.53% (inactive).
With O=C(COC(=O)c1ccco1)NCc1ccc(Cl)cc1 the activation was 0.49% (inactive).
With Cn1ccs/c1=N\S(=O)(=O)c1ccc(C(C)(C)C)cc1 the activation was 1.16% (inactive).
With CC(C)c1ccc(NC(=S)NC2CC3C=CC2C3)cc1 (stereo not drawn) the activation was 1.72% (inactive).
CC1(C)CC(=O)C(C2c3ccccc3S(=O)(=O)c3ccccc32)C(=O)C1 was tested, and the activation was -1.19% (inactive).
For O=C(Cc1c(F)cccc1Cl)Nc1ncc([N+](=O)[O-])s1, the activation was 18.3% (inactive).
With COc1ccc(NC(=S)N2N=CCC2c2ccccc2)cc1 (stereo not drawn) the activation was 0.6% (inactive).
With CNC(=O)c1ccsc1NC(=O)c1ccc(S(=O)(=O)N2CCOCC2)cc1 the activation was 2.83% (inactive).
In the case of Cc1ccc(Nc2cc(C)nc3c(C)ccc([N+](=O)[O-])c23)cc1, the activation is reported as -2.21% (inactive).
For COC(=O)c1cc(NC(=O)Cc2ccccc2[N+](=O)[O-])ccc1Cl, the activation was -1.23% (inactive).
For Cc1ccc(-n2c(C)cc(/C=N/Nc3ccc([N+](=O)[O-])cn3)c2C)c(C)c1, the activation was -0.82% (inactive).
CCc1cccc(C)c1NC(=O)COC(=O)Cc1ccsc1 was tested, and the activation was -0.93% (inactive).
In the case of Cc1cc(C)n(Cc2cnc(N3CCOCC3)s2)n1, the activation is reported as 0.48% (inactive).
For O=C(C1=C[C@H](c2ccc(C(F)(F)F)cc2)C[C@H](OCc2ccc(CO)cc2)O1)N1CCN(Cc2ccccc2)CC1, the activation was -0.62% (inactive).
In the case of O=C(COC(=O)c1c2c(nc3ccccc13)/C(=C\c1cccs1)CCC2)Nc1ccccc1Cl, the activation is reported as -1.63% (inactive).
For CC1CN(CCCOc2ccccc2-c2ccccc2)CC(C)O1 (stereo not drawn), the activation was -1.64% (inactive).
CN(C)c1ccc(/C=C2\NC(=S)N(Cc3ccccc3)C2=O)cc1 was tested, and the activation was 30.3% (active).
In the case of O=C(Cc1ncc(C(F)(F)F)cc1Cl)Nc1cccc(Br)c1, the activation is reported as 0.3% (inactive).
In the case of Cn1cc(S(=O)(=O)NC(c2ccccc2)c2ccccc2)c(=O)n(C)c1=O, the activation is reported as 1.45% (inactive).
COc1cc(OC)c(-n2c(C)cc(C=O)c2C)cc1Cl was tested, and the activation was -1.14% (inactive).
In the case of COc1ccc(N2C(=O)c3cccc4cccc(c34)C2=O)nn1, the activation is reported as -0.39% (inactive).
O=C(NCC(c1cccs1)N1CCOCC1)c1cc(-c2ccccn2)nc2ccccc12 (stereo not drawn) was tested, and the activation was 1.98% (inactive).
For O=C(Nc1nncs1)c1ccccc1NS(=O)(=O)c1cccs1, the activation was -0.5% (inactive).
In the case of CCN1CCN(CCNC(=O)c2ccc(/C=C3/Sc4ccccc4N(Cc4cccc(C)c4)C3=O)cc2)CC1, the activation is reported as 4.77% (inactive).
In the case of O=C(NCCCn1ccnc1)C(=O)NCC1OCCN1S(=O)(=O)c1cc(F)ccc1F (stereo not drawn), the activation is reported as 1% (inactive).
CSc1ncccc1C(=O)OCc1ccc(Br)cc1 was tested, and the activation was -0.54% (inactive).
For COc1cc(NC(=O)c2ccccc2NS(=O)(=O)c2ccc(Cl)s2)cc(OC)c1, the activation was 21% (active).
Cc1cc(OCC(=O)NC2CCN(C)CC2)ccc1[N+](=O)[O-] was tested, and the activation was 1.92% (inactive).
In the case of O=C1CC(N2CCN(c3ccc(F)cc3)CC2)C(=O)N1c1ccccc1 (stereo not drawn), the activation is reported as 0.96% (inactive).
O=C(c1snnc1-c1ccccc1)N1CCOCC1 was tested, and the activation was -0.06% (inactive).
Cc1cc(C(=O)NNC(=S)Nc2ccccc2C)cs1 was tested, and the activation was 3.43% (inactive).
With O=C(CCN1CCN(c2ccccc2)CC1)NNC(=S)Nc1ccccc1 the activation was 2.77% (inactive).
With COc1cc(NC(=O)c2cccnc2SC)cc(OC)c1 the activation was -0.29% (inactive).
